Most compounds without a hit are left out; they make up all but 0.41% or so of the library.
ABCB1 block: human ABCB1 inhibition, ABCG2 as counter-screen | P08183 | CCRF-Adr cells, JC-1 efflux, flow cytometry | inhibition, % at 6.6 µM | actives 0.067% (n = 190,000) | AID 1326; in the data active = inhibition above about 40%;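 also: 0% = vehicle and 100% = reference inhibitor; higher value means more JC-1 retained so stronger ABCB1 efflux block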
Target sequence (P08183 whole entry, looked up): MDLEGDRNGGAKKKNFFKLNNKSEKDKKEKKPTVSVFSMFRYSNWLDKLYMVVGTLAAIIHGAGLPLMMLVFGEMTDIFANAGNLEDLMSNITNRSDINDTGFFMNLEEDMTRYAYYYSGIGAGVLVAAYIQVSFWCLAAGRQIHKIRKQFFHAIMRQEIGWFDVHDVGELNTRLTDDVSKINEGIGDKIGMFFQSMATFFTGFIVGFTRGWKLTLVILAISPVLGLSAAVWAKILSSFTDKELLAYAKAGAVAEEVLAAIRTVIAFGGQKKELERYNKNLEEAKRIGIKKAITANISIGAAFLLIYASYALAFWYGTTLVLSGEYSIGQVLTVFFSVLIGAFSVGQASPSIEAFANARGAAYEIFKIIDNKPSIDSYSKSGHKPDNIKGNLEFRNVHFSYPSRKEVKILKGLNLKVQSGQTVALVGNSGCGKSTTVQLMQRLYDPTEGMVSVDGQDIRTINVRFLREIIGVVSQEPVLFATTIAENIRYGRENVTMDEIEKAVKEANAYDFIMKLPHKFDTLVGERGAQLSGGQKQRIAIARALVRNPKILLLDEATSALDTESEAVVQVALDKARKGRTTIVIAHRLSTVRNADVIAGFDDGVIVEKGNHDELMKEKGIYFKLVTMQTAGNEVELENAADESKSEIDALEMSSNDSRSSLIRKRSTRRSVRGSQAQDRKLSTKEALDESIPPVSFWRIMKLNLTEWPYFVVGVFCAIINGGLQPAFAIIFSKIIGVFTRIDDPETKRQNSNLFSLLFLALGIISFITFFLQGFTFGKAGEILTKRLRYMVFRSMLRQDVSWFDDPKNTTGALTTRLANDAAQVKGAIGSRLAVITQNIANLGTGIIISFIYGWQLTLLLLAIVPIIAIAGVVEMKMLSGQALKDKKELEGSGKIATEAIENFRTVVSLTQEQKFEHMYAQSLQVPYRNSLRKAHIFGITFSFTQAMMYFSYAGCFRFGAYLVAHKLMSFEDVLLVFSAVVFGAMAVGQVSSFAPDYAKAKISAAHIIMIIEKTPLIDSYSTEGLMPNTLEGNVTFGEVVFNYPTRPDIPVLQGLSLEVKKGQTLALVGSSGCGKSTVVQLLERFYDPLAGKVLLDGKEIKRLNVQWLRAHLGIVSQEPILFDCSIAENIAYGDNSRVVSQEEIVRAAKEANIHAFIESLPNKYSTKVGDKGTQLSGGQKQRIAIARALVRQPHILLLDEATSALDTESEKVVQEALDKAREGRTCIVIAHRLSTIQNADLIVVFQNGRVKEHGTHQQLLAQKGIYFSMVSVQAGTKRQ
TNAP inh noacc: TNAP (human) inhibition, acceptor-free conditions. actives 0.26% (n = 200,000). inhibition, % at 20 µM. purified TNAP, CDP-star luminescence, 30 min;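 active = tissue-nonspecific alkaline phosphatase inhibition above about 50% at 20 µM in the single-dose screen, limit read from the data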;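 also: 0% = DMSO negative control and 100% = EDTA positive control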
TNAP inh hiacc: blocks human TNAP under high phosphate acceptor concentration; purified TNAP, CDP-star luminescence, 1 M DEA; P05186; actives 0.03% (n = 200,000); AID 1135; inhibition, % at 20 µM;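 active = over 50% inhibition of tissue-nonspecific alkaline phosphatase at 20 µM in the single-dose screen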;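 also: plate controls were DMSO wells for no effect and EDTA-quenched wells as full inhibition for full effect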
TNAP act hi DEA: increases human TNAP activity under high phosphate acceptor concentration. purified TNAP, CDP-star luminescence, 1 M DEA, 30 min; hits give high values; 0 = EDTA background, 1 = DMSO-only activity. AID 1136. 200,000 tested, under 10 active. P05186. activation factor at 20 µM;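 active = activation factor at least 2 at 20 µM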
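Dosing: 20 µM single point. System: human TNAP. Amount: TNAP 1/800 final. Incubation: 30 min, room temperature. Read-out: TNAP activation factor scaled between EDTA and DMSO control wells. Signal: luminescence from CDP-star hydrolysis. Medium: 1 M DEA, pH 9.8, Mg2+, Zn2+. Control set: EDTA negative control, DMSO positive control.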
ABCG2 inh: inhibitors of human ABCG2 transporter, ABCB1 counter-screen; IgMXP3 cells, JC-1 efflux, flow cytometry; inhibition, % at 6.6 µM; actives 0.1% (n = 190,000);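 active = inhibition above 80%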;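 also: 0% = DMSO and 100% = nicardipine control wells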
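Test system: IgMXP3 (ABCG2) plus far-red-tagged CCRF-Adr (ABCB1) cells. Reagent: JC-1 dye as substrate. Timing: 10 min exposure at 25 °C with rotation, no wash. Measured by: flow cytometric JC-1 green MFI at 530 nm. Read-out: percent efflux inhibition, scaled nicardipine 100% to DMSO 0%. Control set: nicardipine and DMSO wells.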
ABCB1 single pt: inhibits human ABCB1 efflux, confirmed at single point. CCRF-Adr cells, JC-1 efflux, flow cytometry. AID 1451. shares compounds with ABCG2 inh. actives 7% (n = 270). inhibition, % at 6.6 µM;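 active = inhibition of pump activity above 50%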;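 also: 0% = DMSO and 100% = nicardipine full pump inhibition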
ABCG2 single pt: confirmation of human ABCG2 transporter inhibitors, ABCB1 counter-screen; IgMXP3 cells, JC-1 efflux, flow cytometry; shares compounds with ABCG2 inh; inhibition, % at 6.6 µM; AID 1453; actives 6% (n = 270);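 active = inhibition above 50%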;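 also: 0% = DMSO wells and 100% = nicardipine pump inhibitor wells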
IgMXP3 fluor: compound fluoresces at 488/530 nm in IgMXP3 cells. actives 30% (n = 270). shares compounds with ABCG2 inh. fluorescence at 6.6 µM. compound autofluorescence 488/530 nm, flow; hits give high values;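 active = fluorescence in ABCG2-expressing cells above the plate's control-well mean plus 3 SD, cut at about 15 in these data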;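 also: median cell fluorescence with compound minus that of DMSO-treated control cells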
CCRF-Adr fluor: CCRF-Adr autofluorescence flag for ABCB1 confirmation. CCRF-Adr cells, compound autofluorescence 488/530 nm, flow cytometry; hits give high values. fluorescence at 6.6 µM. shares compounds with ABCG2 inh. actives 30% (n = 270). AID 1483;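 active = fluorescence beyond the plate control mean plus 3 SD, with a fluorescence-to-maximum score over 2, cut at about 25 in these data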
The depositor's hits bear a star; x = no result shown; + = active, no number.

SMILES | ABCB1 block | TNAP inh noacc | TNAP inh hiacc | TNAP act hi DEA | ABCG2 inh | ABCB1 single pt | ABCG2 single pt | IgMXP3 fluor | CCRF-Adr fluor
CCCCN(C)C1=CC2=CC(=C(C#N)C#N)CCC2CC1 (stereo not given) | + | 16 | 35 | 0.7 | 85* | 164* | 49 | 44* | 232*
CC(C)(CO)NC(=O)Nc1ccc(Cl)c(Cl)c1 | 0 | -12 | -3 | 1 | 3 | x | x | x | x
CCOC(=O)c1c(-c2ccc(C)cc2)csc1NC(=O)/C(C#N)=C/c1ccc(O)c(OC)c1 | 117* | 22 | 28 | 0.7 | 132* | 1 | 21 | 80* | 222*
Cc1ccc(C)c(CSc2nc3[nH]ncc3c(=O)[nH]2)c1 | 0 | -62 | -4 | 1 | 2 | x | x | x | x
CCS(=O)(=O)n1nc(-c2ccco2)nc1SC | -1 | 4 | -8 | 1.1 | -4 | x | x | x | x
Cc1ccc(N(CCCCN2C(=O)c3ccccc3C2=O)C(=O)c2ccc(Cl)s2)cc1 | 7 | 0 | -4 | 1 | 67 | 11 | 21 | -2.2 | -4.6
O=C(NC1(C(F)(F)F)OCCO1)c1ccc(F)cc1 | 0 | -8 | -5 | 1.1 | -1 | x | x | x | x
Cc1nnc(NC(=O)CSc2ncn(-c3ccccc3)n2)s1 | 0 | -10 | -1 | 1 | 1 | x | x | x | x
O=S(=O)(/C=C/c1ccccc1)N1CCN(c2nc(-c3ccccc3)nc3ccccc23)CC1 | 2 | -7 | 0 | 1 | 2 | x | x | x | x
CCCCN(CC)c1nc(N)c2c(N)nc(OCC)cc2c1C#N | 4 | -10 | -1 | 1 | 78 | 9 | 33 | -0.14 | -2.6
COc1ccc(OCC(=O)Nc2ccccc2C(=O)N2CCOCC2)cc1 | 60* | -11 | -1 | 1 | 0 | 1 | 4 | 0.36 | -1.2
CCN1CCCC1CNC(=O)c1ccc(N2CCOCC2)c(NS(=O)(=O)c2ccc(OC)cc2)c1 (stereo not given) | 0 | -9 | 2 | 1 | -1 | x | x | x | x
CCN(CC)c1ccc(N2C(=O)/C(=C/c3cccs3)SC2=S)cc1 | -1 | 0 | 6 | 0.9 | 5 | x | x | x | x
COc1ccccc1OCCOc1ccc(C(=O)c2ccccc2)cc1 | 5 | -9 | 0 | 1 | 87* | -11 | 31 | 52* | 82*
c1ccc(OCc2nc(-c3ccncc3)no2)cc1 | 3 | -6 | -4 | 1 | 111* | 1 | 4 | -1.5 | -2.2
O=c1[nH]nc(-c2cccs2)c2ccccc12 | 0 | -4 | -6 | 1.1 | 5 | x | x | x | x
COc1cc(/C=C2/CCc3ccccc3C2=O)cc(OC)c1OC | 7 | -6 | -2 | 1 | 87* | 2 | 44 | -1.6 | -1.7
CCc1nnc(NC(=O)c2cc(S(=O)(=O)N3CCOCC3)ccc2N2CCCCC2)s1 | 69* | -8 | -5 | 1 | 77 | 3 | 15 | -1 | -0.79
CCC(Cc1ccccc1)n1c(=S)[nH]c2ccccc2c1=O (stereo not given) | 31 | 1 | 2 | 1 | 100* | -10 | 3 | 23* | 57*
CCC1=NN(C(=O)COc2ccccc2)C(O)(c2ccncc2)C1 (stereo not given) | 0 | -11 | -5 | 1.1 | 5 | x | x | x | x
CCOc1ccccc1NC(=O)C(OC(=O)c1ccc(O)cc1)c1ccccc1 (stereo not given) | 1 | -9 | 3 | 1 | 23 | x | x | x | x
CCN(CC)C1=CC2=CC(=C(C#N)C#N)CCC2CC1 (stereo not given) | 84* | 2 | 34 | 0.7 | 43 | 24 | 74* | 19* | 40*
O=C1C2C3C=CC(C3)C2C(=O)N1c1cccc(N2C(=O)C3C4C=CC(C4)C3C2=O)n1 (stereo not given) | 1 | -8 | -3 | 1 | 6 | x | x | x | x
CCCCNC(=O)N1CCN(Cc2ccc(F)cc2)CC1 | 0 | -4 | -4 | 1 | 4 | x | x | x | x
C=CCC1(NCc2ccco2)CCN(CC)CC1 | 1 | -13 | 2 | 1 | 5 | x | x | x | x
SMILES | ABCB1 block | TNAP inh noacc | TNAP inh hiacc | TNAP act hi DEA | ABCG2 inh | ABCB1 single pt | ABCG2 single pt | IgMXP3 fluor | CCRF-Adr fluor
Cc1ccccc1-n1c(SCC(=O)Nc2ccccc2)nc2nc3c(cc2c1=O)CCCC3 | 46* | -14 | 0 | 1 | 36 | 48 | 23 | 0.71 | 91*
COc1ccc(N(C(=O)CNC(=O)c2cccs2)C(C(=O)NC2CCCC2)c2cccnc2)cc1 (stereo not given) | 0 | -4 | -4 | 1 | 0 | x | x | x | x
COc1ccc(NC(=O)C(c2ccccc2)N2CCN(c3ccccn3)CC2)cc1Cl (stereo not given) | 3 | -53 | -10 | 1.1 | 5 | x | x | x | x
O=C(Nc1ccc(F)cc1)NC1CCN(Cc2nnnn2Cc2ccco2)CC1 | 1 | -9 | 0 | 1 | 83* | 1 | 21 | -1.7 | -2.9
COc1ccc2c(c1)CCc1c(C(=O)N3CCCCCC3)noc1-2 | 1 | -6 | -4 | 1 | 4 | x | x | x | x
CC[n+]1c(/C=C/c2c[nH]c3ccccc23)ccc2cc(C)ccc21 | 23 | 60* | 61* | 0.4 | 84* | 2 | -59 | 194* | 62*
CC(C)CCn1c(O)c(N=Nc2ccccn2)c2ccccc21 | 2 | 2 | 8 | 0.9 | 87* | 4 | 44 | -1.1 | -4.8
CCOc1ccc(N2C(=O)C3ON(c4ccccc4)C(c4cccs4)C3C2=O)cc1 (stereo not given) | 95* | -2 | 1 | 1 | 29 | 1 | 23 | -1.2 | -0.79
CCC(C(=O)Nc1ccccc1-c1ccccc1)c1ccccc1 (stereo not given) | 1 | -7 | -1 | 1 | 6 | x | x | x | x
COc1ccccc1-n1c(=O)c2c3c(sc2n2c(=S)[nH]nc12)CCC3 | 0 | 7 | 0 | 1 | 0 | x | x | x | x
CC(COc1ccccc1)N1CCC(CO)(Cc2ccccc2)CC1 (stereo not given) | 1 | -2 | -6 | 1.1 | 0 | x | x | x | x
N#C/C(=C\N1CCN(Cc2ccc3c(c2)OCO3)CC1)c1nc2ccccc2s1 | 13 | 1 | -3 | 1 | 16 | x | x | x | x
CCOc1ccc(Nc2nc(Cl)nc(NCCO)n2)cc1 | 0 | -22 | -2 | 1 | 15 | x | x | x | x
COCCCNC(=O)CCCn1c(=O)c2ccccc2n(Cc2cccc([N+](=O)[O-])c2)c1=O | 1 | -8 | -4 | 1 | 4 | x | x | x | x
Cc1cc(C)nc(SCCn2c(N3CCOCC3)nc3c2c(=O)[nH]c(=O)n3C)n1 | 0 | -7 | -5 | 1.1 | 2 | x | x | x | x
CCCNC(=O)Cn1c(=O)/c(=C\c2ccc(-c3ccc([N+](=O)[O-])cc3)o2)s/c1=C\C(=O)C(C)(C)C | 129* | 28 | 34 | 0.7 | 159* | -90 | -116 | 524* | 441*

Bioassay records as filed in PubChem.
